Laboratory results reported in ChEMBL document CHEMBL1140709, “Design, synthesis, and biological evaluation of (E)-styrylbenzylsulfones as novel anticancer agents” (J Med Chem, 2008).
Active and inactive are the calls of the source. No cut-off for these calls is given here.

Tests used:
BT-20 [1] = experiment: Growth inhibition of human BT20 after 3 weeks by soft agar colony formation assay; type: functional, cell-based
Outline: (§1)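 Noble agar: 0.8% bottom layer; cells (1.0 × 10⁵ for MIA-PaCa-2) in medium with compound at various concentrations, mixed into 0.4% top agar. Each concentration in triplicate; 3 weeks at 37 °C, 5% CO₂. Stained with 0.05% nitroblue tetrazolium for 48 h and colonies photographed.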

BT-20 [2] = experiment: Antitumor activity against human BT20 cells by trypan blue exclusion assay; type: functional, cell-based
Outline: (§2)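 Tumour cells were grown in DMEM or RPMI with 10% fetal bovine serum and 1 unit/mL penicillin-streptomycin. They were seeded in six-well dishes at 1.0 × 10⁵ cells/mL/well, and compound was added 24 h later over a range of concentrations. After 96 h of exposure, viable cells in duplicate wells were counted by trypan blue exclusion.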

DU-145 [3] = experiment: Antitumor activity against AR-negative human DU145 cells by trypan blue exclusion assay; type: functional, cell-based; outline: as §2
[4] = Antitumor activity against human H157 cells by trypan blue exclusion assay; type: functional, cell-based; settings: NCI-H157; outline: as §2
DLD-1 = experiment: Antitumor activity against human DLD1 cells by trypan blue exclusion assay; type: functional, cell-based; outline: as §2
Mus musculus [5] = experiment: Hematotoxicity in CD1 mouse at 100 mg/kg, iv; type: organism-based; set-up: dose 100 mg/kg, route intravenous; settings: in vivo
Outline: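 CD-1 mice received 200 µL iv of PBS or drug (10 mg/mL; 100 mg/kg). Bone marrow was taken from femur and tibia 12, 24 or 48 h later. Cells were cultured in duplicate in methylcellulose with stem cell factor 50 ng/mL, IL-3 10 ng/mL, IL-6 10 ng/mL, transferrin 200 µg/mL and erythropoietin 3 units/mL. Total, myeloid and lymphoid colony-forming units were counted after 1 week.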

Rattus norvegicus [6] = experiment: Hematotoxicity in rat at 100 mg/kg, iv; type: organism-based; set-up: dose 100 mg/kg, route intravenous; settings: in vivo
Outline: (§3)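 Rats were given the water-soluble phosphate form iv in single-dose and repeat-dose (28 daily injections) toxicology studies, with biochemical and cellular analysis.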

Mus musculus [7] = experiment: Effect on liver damage in CD1 mouse at 100 mg/kg, iv; type: ADME, organism-based; set-up: dose 100 mg/kg, route intravenous; settings: in vivo
Mus musculus [8] = experiment: Neurotoxicity in CD1 mouse at 100 mg/kg, iv; type: toxicity, organism-based; set-up: dose 100 mg/kg, route intravenous; settings: in vivo
Rattus norvegicus [9] = experiment: Effect on liver damage in rat at 100 mg/kg, iv; type: ADME, organism-based; set-up: dose 100 mg/kg, route intravenous; settings: in vivo; outline: as §3
Rattus norvegicus [10] = experiment: Neurotoxicity in rat at 100 mg/kg, iv; type: toxicity, organism-based; set-up: dose 100 mg/kg, route intravenous; settings: in vivo; outline: as §3
DU-145 [11] = experiment: Growth inhibition of human DU145 after 3 weeks by soft agar colony formation assay; type: functional, cell-based; outline: as §1
MIA PaCa-2 = experiment: Growth inhibition of human MiaPaCa2 cells after 3 weeks by soft agar colony formation assay; type: functional, cell-based; outline: as §1
BT-20 [12] = experiment: Antitumor activity against human BT20 xenografted athymic NCR-nu/nu mouse at 50 mg/kg, ip after 22 days

With `COc1cc(OC)c(/C=C/S(=O)(=O)Cc2ccc(OC)c(OP(=O)([O-])O)c2)c(OC)c1.[Na+]` the Activity (BT-20 [1]) was “Dose-dependent effect”, the IC50 (BT-20 [2]) was 5 nM and the IC50 (DU-145 [3]) was 2.5 nM. The IC50 [4] was 7 nM, the IC50 (DLD-1) was 7 nM and the Activity (Mus musculus [5]) was “Non-toxic”. For the same compound, the Activity (Rattus norvegicus [6]) was “Non-toxic”, the Activity (Mus musculus [7]) was “Non-toxic” and the Activity (Mus musculus [8]) was “Non-toxic”. The Activity (Rattus norvegicus [9]) was “Non-toxic”, the Activity (Rattus norvegicus [10]) was “Non-toxic” and the Activity (DU-145 [11]) was “Dose-dependent effect”. For the same compound, the Activity (MIA PaCa-2) was “Dose-dependent effect” and the Activity (BT-20 [12]) was “Active”.
